According to ChEMBL document CHEMBL4373711, “Development of 3,5-Dinitrophenyl-Containing 1,2,4-Triazoles and Their Trifluoromethyl Analogues as Highly Efficient Antitubercular Agents Inhibiting Decaprenylphosphoryl-β-d-ribofuranose 2'-Oxidase” (J Med Chem, 2019):
Values after ≈ are worked out from the molar mass of the structure shown.

Tests used:
[1] = tested on: Mycobacterium tuberculosis; assay: Antimycobacterial activity against multi-drug resistant Mycobacterium tuberculosis Praha 1 after 21 days; assay type: functional; settings: Praha 1, 504 h
Outline: (§1)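 M. tuberculosis strains (H37Rv and clinical MDR/XDR isolates) tested by microdilution in Šula's semisynthetic medium. Compounds were dissolved in DMSO and tested at 32 to 0.03 µM in twofold steps. Inoculum was a 1.0 McFarland suspension diluted 10-3. Plates were incubated at 37 °C and read at 14 and 21 days.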

[2] = tested on: Mycobacterium tuberculosis; assay: Antimycobacterial activity against multi-drug resistant Mycobacterium tuberculosis Praha 4 after 14 days; settings: Praha 4, 336 h
[3] = tested on: Mycobacterium tuberculosis; assay: Antimycobacterial activity against multi-drug resistant Mycobacterium tuberculosis 7357/1998 after 21 days; assay type: functional; settings: for MIC99: 7357/1998, 504 h; outline: as §1
[4] = tested on: Mycobacterium tuberculosis; assay: Antimycobacterial activity against multi-drug resistant Mycobacterium tuberculosis 9449/2007 after 21 days; assay type: functional; settings: for MIC99: 9449/2007, 504 h; outline: as §1
[5] = tested on: Mycobacterium tuberculosis; assay: Antimycobacterial activity against multi-drug resistant Mycobacterium tuberculosis 9449/2007 after 14 days; assay type: functional; settings: 9449/2007, 336 h; outline: as §1
[6] = tested on: Mycobacterium tuberculosis; assay: Antimycobacterial activity against multi-drug resistant Mycobacterium tuberculosis 7357/1998 after 14 days; assay type: functional; settings: 7357/1998, 336 h; outline: as §1
[7] = tested on: Mycobacterium tuberculosis; assay: Antimycobacterial activity against multi-drug resistant Mycobacterium tuberculosis Praha 4 after 21 days; assay type: functional; settings: Praha 4, 504 h; outline: as §1
[8] = tested on: Mycobacterium tuberculosis; assay: Antimycobacterial activity against multi-drug resistant Mycobacterium tuberculosis 8666/2010 after 21 days; assay type: functional; settings: 8666/2010, 504 h; outline: as §1
[9] = tested on: Mycobacterium tuberculosis; assay: microbe, parasite or virus in culture; settings: 234/2005, 336 h
[10] = tested on: Mycobacterium tuberculosis; assay: Antimycobacterial activity against multi-drug resistant Mycobacterium tuberculosis 234/2005 after 21 days; assay type: functional; settings: 234/2005, 504 h; outline: as §1
[11] = tested on: Mycobacterium tuberculosis; assay: Antimycobacterial activity against multi-drug resistant Mycobacterium tuberculosis Praha 1 after 14 days; assay type: functional; settings: for MIC99: Praha 1, 336 h; outline: as §1
[12] = tested on: Mycobacterium tuberculosis; assay: Antimycobacterial activity against multi-drug resistant Mycobacterium tuberculosis 8666/2010 after 14 days; assay type: functional; settings: for MIC99: 8666/2010, 336 h; outline: as §1

Molecule	MIC99 [1] [µM]	MIC99 [2] [µM]	MIC99 [3] [µM]	MIC99 [4] [µM]	MIC99 [5] [µM]	MIC99 [6] [µM]	MIC99 [7] [µM]	MIC99 [8] [µM]	MIC99 [9] [µM]	MIC99 [10] [µM]	MIC99 [11] [µM]	MIC99 [12] [µM]	MIC>99 [3] [µM]	MIC>99 [4] [µM]	MIC>99 [11] [µM]	MIC>99 [12] [µM]
O=[N+]([O-])c1cc(-c2nnc(SCc3ccc(Cl)cc3)n2Cc2ccccc2)cc([N+](=O)[O-])c1	0.25 (≈ 0.12 µg/mL)	0.125 (≈ 0.0602 µg/mL)	0.125 (≈ 0.0602 µg/mL)	0.125 (≈ 0.0602 µg/mL)	0.25 (≈ 0.12 µg/mL)	0.25 (≈ 0.12 µg/mL)	0.25 (≈ 0.12 µg/mL)	0.25 (≈ 0.12 µg/mL)	0.125 (≈ 0.0602 µg/mL)	0.25 (≈ 0.12 µg/mL)	0.125 (≈ 0.0602 µg/mL)	0.125 (≈ 0.0602 µg/mL)	–	–	–	–
GENTAMICIN	–	–	–	–	–	–	–	–	–	–	–	–	1	1	1	2
O=[N+]([O-])c1cc(-c2nnc(SCc3ccc(Br)cc3)n2Cc2ccccc2)cc([N+](=O)[O-])c1	0.25 (≈ 0.132 µg/mL)	0.125 (≈ 0.0658 µg/mL)	0.125 (≈ 0.0658 µg/mL)	0.125 (≈ 0.0658 µg/mL)	0.25 (≈ 0.132 µg/mL)	0.25 (≈ 0.132 µg/mL)	0.25 (≈ 0.132 µg/mL)	0.25 (≈ 0.132 µg/mL)	0.125 (≈ 0.0658 µg/mL)	0.25 (≈ 0.132 µg/mL)	0.125 (≈ 0.0658 µg/mL)	0.25 (≈ 0.132 µg/mL)	–	–	–	–
O=[N+]([O-])c1cc(CSc2nnc(C3CCCCC3)n2Cc2ccccc2)cc(C(F)(F)F)c1	16 (≈ 7.62 µg/mL)	16 (≈ 7.62 µg/mL)	16 (≈ 7.62 µg/mL)	16 (≈ 7.62 µg/mL)	16 (≈ 7.62 µg/mL)	16 (≈ 7.62 µg/mL)	16 (≈ 7.62 µg/mL)	16 (≈ 7.62 µg/mL)	16 (≈ 7.62 µg/mL)	16 (≈ 7.62 µg/mL)	16 (≈ 7.62 µg/mL)	16 (≈ 7.62 µg/mL)	–	–	–	–
CCn1c(SCc2ccccc2)nnc1-c1cc([N+](=O)[O-])cc([N+](=O)[O-])c1	0.03 (≈ 0.0116 µg/mL)	0.03 (≈ 0.0116 µg/mL)	0.03 (≈ 0.0116 µg/mL)	0.03 (≈ 0.0116 µg/mL)	0.03 (≈ 0.0116 µg/mL)	0.03 (≈ 0.0116 µg/mL)	0.03 (≈ 0.0116 µg/mL)	0.03 (≈ 0.0116 µg/mL)	0.03 (≈ 0.0116 µg/mL)	0.03 (≈ 0.0116 µg/mL)	0.03 (≈ 0.0116 µg/mL)	0.03 (≈ 0.0116 µg/mL)	–	–	–	–
COc1ccc(Cn2c(SCc3cc([N+](=O)[O-])cc([N+](=O)[O-])c3)nnc2-c2ccccc2)cc1	4 (≈ 1.91 µg/mL)	2 (≈ 0.955 µg/mL)	2 (≈ 0.955 µg/mL)	2 (≈ 0.955 µg/mL)	4 (≈ 1.91 µg/mL)	2 (≈ 0.955 µg/mL)	4 (≈ 1.91 µg/mL)	2 (≈ 0.955 µg/mL)	2 (≈ 0.955 µg/mL)	4 (≈ 1.91 µg/mL)	2 (≈ 0.955 µg/mL)	2 (≈ 0.955 µg/mL)	–	–	–	–
COc1ccc(CSc2nnc(-c3cc([N+](=O)[O-])cc([N+](=O)[O-])c3)n2Cc2ccccc2)cc1	0.03 (≈ 0.0143 µg/mL)	0.03 (≈ 0.0143 µg/mL)	0.03 (≈ 0.0143 µg/mL)	0.03 (≈ 0.0143 µg/mL)	0.03 (≈ 0.0143 µg/mL)	0.03 (≈ 0.0143 µg/mL)	0.03 (≈ 0.0143 µg/mL)	0.03 (≈ 0.0143 µg/mL)	0.03 (≈ 0.0143 µg/mL)	0.03 (≈ 0.0143 µg/mL)	0.03 (≈ 0.0143 µg/mL)	0.03 (≈ 0.0143 µg/mL)	–	–	–	–
O=[N+]([O-])c1cc(-c2nnc(SCc3ccc(Cl)c(Cl)c3)n2Cc2ccccc2)cc(C(F)(F)F)c1	2 (≈ 1.08 µg/mL)	2 (≈ 1.08 µg/mL)	2 (≈ 1.08 µg/mL)	2 (≈ 1.08 µg/mL)	2 (≈ 1.08 µg/mL)	2 (≈ 1.08 µg/mL)	2 (≈ 1.08 µg/mL)	2 (≈ 1.08 µg/mL)	2 (≈ 1.08 µg/mL)	2 (≈ 1.08 µg/mL)	2 (≈ 1.08 µg/mL)	2 (≈ 1.08 µg/mL)	–	–	–	–
CN[C@@H]1[C@H](O[C@H]2[C@H](O[C@H]3[C@H](O)[C@@H](O)[C@H](N=C(N)N)[C@@H](O)[C@@H]3N=C(N)N)O[C@@H](C)[C@]2(O)C=O)O[C@@H](CO)[C@H](O)[C@H]1O [STREPTOMYCIN]	–	> 32	> 32	> 32	–	–	–	–	–	–	–	> 32	–	–	–	–
Cn1c(SCc2ccc(Cl)cc2)nnc1-c1cc([N+](=O)[O-])cc([N+](=O)[O-])c1	0.125 (≈ 0.0507 µg/mL)	0.06 (≈ 0.0243 µg/mL)	0.125 (≈ 0.0507 µg/mL)	0.125 (≈ 0.0507 µg/mL)	0.125 (≈ 0.0507 µg/mL)	0.125 (≈ 0.0507 µg/mL)	0.125 (≈ 0.0507 µg/mL)	0.125 (≈ 0.0507 µg/mL)	0.125 (≈ 0.0507 µg/mL)	0.125 (≈ 0.0507 µg/mL)	0.125 (≈ 0.0507 µg/mL)	0.125 (≈ 0.0507 µg/mL)	–	–	–	–
O=[N+]([O-])c1cc(CSc2nnc(-c3ccc(Br)cc3)n2Cc2ccccc2)cc([N+](=O)[O-])c1	4 (≈ 2.11 µg/mL)	2 (≈ 1.05 µg/mL)	2 (≈ 1.05 µg/mL)	2 (≈ 1.05 µg/mL)	4 (≈ 2.11 µg/mL)	4 (≈ 2.11 µg/mL)	4 (≈ 2.11 µg/mL)	4 (≈ 2.11 µg/mL)	4 (≈ 2.11 µg/mL)	4 (≈ 2.11 µg/mL)	2 (≈ 1.05 µg/mL)	2 (≈ 1.05 µg/mL)	–	–	–	–
